Screening results: PubChem BioAssay, The Scripps Research Institute Molecular Screening Center
TDP2 inh: human TDP2 enzyme inhibitors, primary screen, biochemical, epi absorbance, recombinant enzyme; AID 720702, 2013; 0.34% of 370,000 active; T5PNP hydrolysis, p-nitrophenol absorbance 415 nm; Tyrosyl-DNA phosphodiesterase 2 (Homo sapiens), O95551; inhibition, % at 12.8 µM;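 active = inhibition above the mean of all tested compounds plus 3 SD, set per campaign, cut at about 25% in these data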;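 note: 0% = DMSO with enzyme and 100% = buffer with substrate but no TDP2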
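Assay system: Recombinant human TDP2 | Quantity: 120 nM TDP2 per well | Incubation: 2 h at 37 °C | Signal: Epi absorbance | Evaluation: Percent inhibition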
TCR CD3 inh: inhibitors of human TCR-CD3 interaction, primary screen, biochemical, fluorescence, TAMRA-labeled TCR probe | inhibition, % at 9.4 µM | 0.37% of 360,000 active | AID 651800, 2012; in the data active = inhibition above about 19%;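 note: recombinant mutant TCR 2C K166C tagged with TAMRA read by polarization; 0% = receptor in buffer alone and 100% = receptor with positive control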
PAD4 inh: human PAD4 inhibitors, primary screen, biochemical, fluorescence polarization, 1536-well format; inhibition, % at 6.36 µM; recombinant PAD4, RCA probe fluorescence polarization; 0.41% of 330,000 active; AID 485272, 2010; Protein-arginine deiminase type-4 (Homo sapiens), Q9UM07;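 active = percent inhibition above a cutoff equal to the mean of all tested compounds plus 3 SD, cut at about 15% in these data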;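 note: 0% = PAD4 with RCA probe and DMSO and 100% = probe without PAD4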
Target sequence (Q9UM07 whole entry, looked up): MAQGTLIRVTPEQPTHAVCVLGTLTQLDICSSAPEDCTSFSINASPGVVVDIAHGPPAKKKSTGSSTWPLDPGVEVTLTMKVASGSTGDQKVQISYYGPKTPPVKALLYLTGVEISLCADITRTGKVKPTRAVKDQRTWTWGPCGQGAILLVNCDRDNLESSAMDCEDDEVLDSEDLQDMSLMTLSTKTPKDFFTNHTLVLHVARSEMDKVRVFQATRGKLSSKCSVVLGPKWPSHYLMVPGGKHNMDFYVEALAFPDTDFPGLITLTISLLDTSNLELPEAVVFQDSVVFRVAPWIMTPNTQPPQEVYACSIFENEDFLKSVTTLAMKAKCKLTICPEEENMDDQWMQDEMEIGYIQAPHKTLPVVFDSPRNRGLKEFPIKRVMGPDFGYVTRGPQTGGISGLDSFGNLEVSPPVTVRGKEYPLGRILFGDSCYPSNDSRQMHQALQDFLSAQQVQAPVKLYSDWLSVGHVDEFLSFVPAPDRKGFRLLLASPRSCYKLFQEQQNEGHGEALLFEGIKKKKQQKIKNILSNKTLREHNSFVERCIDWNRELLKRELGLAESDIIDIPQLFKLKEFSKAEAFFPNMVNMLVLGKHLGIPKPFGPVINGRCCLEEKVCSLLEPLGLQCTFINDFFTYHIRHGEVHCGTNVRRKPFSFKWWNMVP
HTRA1 inhibitor: HTRA1 serine protease inhibitors, primary screen, biochemical, fluorescence polarization, HTS; Q92743; recombinant HTRA1, FP-rhodamine activity-based probe; inhibition, % at 5.96 µM; 0.5% of 340,000 active; AID 504803, 2011; in the data active = inhibition above about 36%;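 note: 0% = enzyme with DMSO and 100% = wells lacking enzyme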
SIAE primary: human SIAE inhibitors, primary screen, biochemical, fluorescence polarization, FP-Rh probe, 1536-well HTS. Sialate O-acetylesterase (Homo sapiens), Q9HAT2. SIAE FP-Rh probe binding. inhibition, % at 9.66 µM. 0.69% of 370,000 active;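 active = inhibition above a cutoff: mean of compounds within the control limits plus 3 SD of those, cut at about 17% in these data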;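 note: 0% = plate median of compound wells and 100% = probe without SIAE protein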
ABHD4 inh: ABHD4 inhibitors, primary screen, biochemical, fluorescence polarization, mouse; purified mABHD4, FP-Rh probe fluorescence polarization; inhibition, % at 8.92 µM; (Lyso)-N-acylphosphatidylethanolamine lipase (Mus musculus), Q8VD66; 0.54% of 370,000 active; AID 720543, 2013;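 active = inhibition exceeding the mean over every tested compound plus 3 SD, cut at about 30% in these data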;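 note: 0% = plate median of compound wells and 100% = S159A mutant with DMSO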
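Doses – 8.92 µM, single dose · Material – wild-type mouse ABHD4 protein · Replication – single well per compound (singlicate) · Measure – percent inhibition of probe binding, normalized to plate controls · Schedule – 45 min compound pre-incubation plus 60 min probe step, 25 °C · Detection – fluorescence polarization with parallel and perpendicular emission, 525/598 nm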
TDP2 confirm: human TDP2 enzyme inhibitors, retest, confirmation, biochemical, epi absorbance, recombinant enzyme | inhibition, % at 12.8 µM | 22% of 1,100 active | AID 743263, 2014 | shares compounds with TDP2 inh | absorbance read-out; in the data active = inhibition above about 25%;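 note: 0% = vehicle with enzyme and 100% = no enzyme buffer only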
* = called active by the depositor; . = no result given. The list is not random: actives were taken first. Their share in the collection is about 2%.

SMILES	TDP2 inh	TCR CD3 inh	PAD4 inh	HTRA1 inhibitor	SIAE primary	ABHD4 inh	TDP2 confirm
COc1cccc(N2CC(=O)N(c3cccc(OC)c3)CC2=O)c1	-12	0	-1	0	2	-5	.
Cc1cccc(CN2CCC(n3nccc3NC(=O)CCCc3ccccc3)CC2)n1	-17	-3	-1	10	5	-2	.
Cc1nc2ccccc2n1CCC(=O)O	-2	-2	-3	0	-5	6	.
COc1ccc(C(=O)NCCc2nnc3ccc(SCC(=O)N4CCOCC4)nn23)cc1	-4	13	-3	0	-2	4	.
CC(NC1=CC(=O)c2cccnc2C1=O)C(O)c1ccccc1 (centres undefined)	57*	-5	.	27	4	25	71*
Cc1[nH][nH]c(=O)c1C(c1ccc(N(C)C)c(Br)c1)c1c(C)[nH][nH]c1=O	12	4	-11	0	7	4	.
O=[N+]([O-])c1ccc(NN=Cc2cccc([N+](=O)[O-])c2)cc1	3	-3	.	-2	15	6	.
Cc1ccccc1NC(=O)C(C)OC(=O)CNS(=O)(=O)c1ccc(C#N)cc1 (centres undefined)	9	5	4	4	-4	4	.
NC(=O)c1cc2ccccc2o/c1=N\NC(=O)c1ccncc1	32*	3	-1	5	-4	11	0
CC(=O)c1cccc(N(C(=O)CNC(=O)c2ccco2)C(C(=O)NC2CCCC2)c2ccc(C)o2)c1 (centres undefined)	-1	3	-4	1	0	-1	.
O=C(NC1CCCC1)C(c1ccc(N2CCOCC2)cc1)N(Cc1ccccc1)C(=O)c1ccco1 (centres undefined)	32*	5	0	2	5	2	-7
Cc1ccc(-n2nc(C)c3c2OC(N)=C(C#N)C3c2ccccc2F)cc1 (centres undefined)	26*	1	6	6	4	29	-3
Cc1ccc(C)c(NC(=O)c2cnccn2)c1	29*	-5	1	-6	1	1	-1
Cc1ccc(CNC(=O)CN(Cc2cccs2)C(=O)C2(C)CC(=O)N=C3C=CC=CN32)cc1 (centres undefined)	6	-5	-5	4	5	8	.
Cc1[nH]n(-c2ccccc2)c(=O)c1/C=N/N(C)c1ccccc1	42*	6	2	-2	7	3	9
COc1ccc(OCC(=O)NS(=O)(=O)c2ccccc2)cc1	29*	0	0	-3	2	2	6
COC1=CC(=O)c2nc(Cl)ccc2C1=O	85*	2	.	.	5	15	78*
CC(C)(C)NC(=O)C(=O)NC(=O)c1c(F)cccc1Cl	43*	0	-2	-5	-9	8	-5
O=C1C(=O)N(c2nccs2)C(c2ccccc2)/C1=C(\O)c1ccc2c(c1)OCCO2 (centres undefined)	.	.	-8	1	.	.	.
O=C1CC(c2ccccc2)=NN1c1ccccc1	65*	-4	.	6	4	15	12
Cc1ccc(C(=O)N/C(=C\c2ccc(-c3ccccc3[N+](=O)[O-])o2)C(=O)NCCN(C)C)cc1	25*	9	-13	13	9	3	19
C#CCNC(=O)C1=C[C@@H](c2ccc(C#C)cc2)C[C@@H](OCc2ccc(CO)cc2)O1	-8	4	-1	-36	-7	-20	.
CCOc1cccc(C2C(C#N)=C(N)Oc3cc(C)[nH]c(=O)c32)c1OCC (centres undefined)	-5	-1	-4	3	6	-1	.
COc1cc(NS(=O)(=O)c2ccc(NC(=S)NC(=O)/C=C/c3ccco3)cc2)ncn1	36*	11	.	-5	-10	9	41*
CC1(N2CCCCC2)C(=O)c2ccccc2C1=O	62*	-1	0	-3	-5	2	2
SMILES	TDP2 inh	TCR CD3 inh	PAD4 inh	HTRA1 inhibitor	SIAE primary	ABHD4 inh	TDP2 confirm
O=C(NCC1CCCO1)c1cccnc1Nc1ccccc1F (centres undefined)	40*	-4	1	-1	-5	2	6
C=CCSC1=N/C(=C\c2sccc2C)C(=O)S1	4	0	2	-12	-3	9	.
CC(C(=O)NC1CCCCCC1)c1ccc([N+](=O)[O-])cc1 (centres undefined)	25*	7	-3	-3	14	2	-3
Brc1cccc(OCCCNC2CCCC2)c1	26*	5	-6	3	8	10	-7
Cc1cccc(C)c1NC(=O)CSCC(=O)O	0	1	-4	4	-1	0	.
O=C(c1ccncc1F)N1CCC(n2nnc3ncccc32)CC1	3	.	.	.	-4	4	.
CC(C)(C)c1ccc(/C=N/Nc2nncn2N)cc1	67*	-9	.	-5	6	1	4
Cc1ccc(OCCN2CCCC2)cc1	25*	6	0	-3	3	6	11
Cc1ccc(-n2nc3c(c2NC(=O)C2CC2)CS(=O)(=O)C3)cc1	27*	8	1	7	-2	6	7
O=C(CN1C(=O)S/C(=C\c2ccc(F)cc2)C1=O)Nc1cccc(S(=O)(=O)NCc2ccco2)c1	27*	5	1	-20	1	-36	0
Cc1ccc(NCc2ccccc2O)cc1	8	5	-2	4	1	-10	.
CSc1ccc(CN2CCC(N3CC(C)OC(C)C3)CC2)cc1 (centres undefined)	5	1	-3	0	-3	11	.
O=C(Cc1ccccc1Cl)NC1(O)C(=O)c2ccccc2C1=O	47*	0	14	.	8	13	54*
COc1cc(C=c2c3ccccc3n3c2cc(-c2ccccc2)[n+]3C)cc(OC)c1OC	39*	-31	.	13	-96	-139	43*
CCn1cc(C(=O)Nc2ncccc2O)c(=O)c2cc(F)c(N3CCN(C(=O)c4ccco4)CC3)cc21	28*	20*	0	16	4	7	-2
